The source made the active and inactive calls. The rule behind the calls is not given here.
Columns and labels:
PC-3 [1] = test: Cytotoxicity against human PC3 cells assessed as growth inhibition at 100 uM after 48 hrs by trypan blue exclusion assay; assay type: functional, cell-based
Method in brief: (§1)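 Cells cultured in DMEM with 10% FBS, streptomycin and penicillin at 37 °C under 5% CO2, and plated at 1.2 × 10^5/mL one day before treatment. Single 100 μM exposure for 48 h from DMSO stock diluted in medium. Viability read by MTT at 550 nm, blank-subtracted, as % of DMSO-vehicle control. Random checks by trypan blue exclusion count.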

HeLa [2] = test: Cytotoxicity against human HeLa cells assessed as growth inhibition at 100 uM after 48 hrs by trypan blue exclusion assay; assay type: functional, cell-based; method in brief: as §1
PC-3 [3] = test: Cytotoxicity against human PC3 cells after 48 hrs; assay type: functional, cell-based; details: PC-3, 48 h
Method in brief: (§2)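 MTT viability. ATCC cells in DMEM with 10% FBS and penicillin/streptomycin at 37 °C under 5% CO2, plated at 1.2 × 10^5/mL the day before dosing. Exposed 48 h to 20−100 μM (DMSO stocks diluted in medium). Formazan dissolved in DMSO and read at 550 nm. Viability expressed as % of vehicle control, blank-subtracted. Checked by trypan blue count. PEITC as positive control. Mean ± SD, at least three experiments in duplicate.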

HeLa [4] = test: Cytotoxicity against human HeLa cells after 48 hrs; assay type: functional, cell-based; method in brief: as §2
[5] = biological target: Heat shock protein HSP 90-alpha (Homo sapiens, UniProt P07900); test: Binding affinity to recombinant HSP90-alpha (unknown origin) by surface plasmon resonance analysis

| Activity [5] | SMILES | growth inhibition (GI) (PC-3 [1]) | growth inhibition (GI) (HeLa [2]) | IC50 (PC-3 [3]) | IC50 (HeLa [4]) | Kd [5] |
| --- | --- | --- | --- | --- | --- | --- |
| – | C/C=C(\C)C(=O)O[C@H]1C[C@@H](O)[C@@]2(C(=O)OC)CO[C@H]3[C@@H](O)[C@@](C)([C@]45O[C@@]4(C)[C@H]4C[C@@H]5O[C@@H]5OC=C[C@@]54O)[C@@H]4[C@@H](C(=O)OC)OC[C@@]14[C@@H]32 | inactive | inactive | – | – | – |
| – | CC(=O)O[C@@H]1[C@H](O)[C@H]2C(C)(C)C(=O)CC[C@]2(C)[C@H]2CC[C@]3(C)C(=CC[C@H]3C3=COC(=O)C3O)[C@]12C (stereo partly drawn) | inactive | inactive | – | – | – |
| – | CC(=O)O[C@@H]1[C@H](O)[C@H]2C(C)(C)C(=O)CC[C@]2(C)[C@H]2CC[C@]3(C)C(=CC[C@H]3c3ccoc3)[C@]12C | Active | Active | 90 µM | 74 µM | – |
| – | C/C=C(\C)C(=O)O[C@H]1C[C@@H](O)[C@@]2(C)CO[C@H]3[C@H]4O[C@@H]5C[C@@H](c6ccoc6)C(C)=C5[C@@]4(C)[C@H](CC(=O)OC)[C@]1(C)[C@@H]32 [DESACETYL SALANNIN] | inactive | inactive | – | – | 0.033 µM |
| – | CC(=O)O[C@@H]1[C@H](O)[C@H]2C(C)(C)C(=O)C=C[C@]2(C)[C@H]2CC[C@]3(C)C(=CC[C@H]3c3ccoc3)[C@]12C [NIMONOL] | Active | Active | 95 µM | 77 µM | – |
| – | CC(=O)O[C@@H]1[C@H](O)[C@H]2C(C)(C)C(=O)CC[C@]2(C)[C@H]2CC[C@]3(C)C(=CC[C@H]3[C@H]3COC(=O)C3)[C@]12C | inactive | inactive | – | – | – |
| – | CC(=O)O[C@H]1C[C@@H](OC(C)=O)[C@@]2(C)CO[C@@H]3[C@@H](O)[C@@]4(C)C5=CC[C@@H](c6ccoc6)[C@]5(C)CC[C@@H]4[C@]1(C)[C@@H]32 | Active | Active | 80 µM | 74 µM | 0.049 µM |
| – | CC(=O)O[C@@H]1[C@H](O)[C@H]2C(C)(C)C(=O)C=C[C@]2(C)[C@H]2CC[C@]3(C)C(=CC[C@H]3C3=COC(=O)C3O)[C@]12C (relative stereo) | inactive | inactive | – | – | – |
| inactive | COC(=O)C[C@H]1[C@]2(C)C3=C(C)[C@H](C4=COC(=O)C4O)C[C@@H]3O[C@@H]2[C@H](O)[C@@H]2[C@]1(C)C(=O)C=C[C@@]2(C)O (stereo partly drawn) | inactive | inactive | – | – | – |
| – | CC(=O)O[C@@H]1[C@H](O)[C@H]2C(C)(C)C(=O)C=C[C@]2(C)[C@H]2CC[C@]3(C)C(=CC[C@H]3[C@@H]3CC(=O)OC3=O)[C@]12C (relative stereo) | Active | Active | > 100 µM | 95 µM | – |
| – | CC(=O)O[C@@H]1[C@H](O)[C@H]2C(C)(C)C(=O)CC[C@]2(C)[C@H]2CC[C@]3(C)C(=CC[C@H]3[C@@H]3CC(=O)OC3=O)[C@]12C (relative stereo) | inactive | inactive | – | – | – |
| – | COC(=O)[C@H]1OC[C@]23[C@@H]1[C@](C)([C@]14O[C@@]1(C)[C@H]1C[C@@H]4O[C@@H]4OC=C[C@@]41O)[C@H](O)[C@@H]1OC[C@](C(=O)OC)([C@H](O)C[C@@H]2O)[C@H]13 | inactive | inactive | – | – | – |
| inactive | COC(=O)C[C@H]1[C@]2(C)C3=C(C)[C@H](C4=CC(=O)OC4O)C[C@@H]3O[C@@H]2[C@H](O)[C@@H]2[C@]1(C)C(=O)C=C[C@@]2(C)O (stereo partly drawn) | inactive | inactive | – | – | – |
| – | COc1cc(/C=C/C(=O)OC[C@H]2O[C@@H](OC(C)(C)C(=O)O)[C@H](O)[C@@H](O)[C@@H]2O)cc(OC)c1O | inactive | inactive | – | – | – |
| inactive | CC(=O)O[C@@H]1C[C@H](OC(=O)C=C(C)C)[C@@]2(C)[C@H]3[C@@H](OC[C@]13C)[C@@H](O)[C@@]1(C)C3=CC[C@@H]([C@@H]4COC(=O)C4)[C@]3(C)CC[C@@H]12 | inactive | inactive | – | – | – |
